The values below come from paper PMC3841656 (Pharmaceutical Research, 2013).

What all share (assay type): physicochemical
A short description of data set [1]: Equilibrium solubility in soybean oil. Particulars: 37°C, HPLC. Summed up:
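The drug was added in excess to triplicate sealed glass vials of soybean oil (2 g, later 1 g), vortexed and incubated at 37°C. Samples were taken at 24, 48 and 72 h or longer after centrifugation at 37°C, 2,800 g for 30 min. Supernatant (20–30 mg) was diluted in 66% v/v chloroform/methanol and quantified by C18 RP-HPLC-UV against a standard curve. Equilibrium was taken when consecutive 24-h points differed <10%; mean ± SD, n ≥ 3.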

A short description of data set [2]: Equilibrium solubility in PEG400, ambient conditions. The note with it: PEG400, 37°C, ambient milieu (0.32% w/w water). The essentials:
(§1)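 Excess drug was added to triplicate sealed glass vials of excipient (2 g, later 1 g) and held at 37°C with periodic vortexing. Vials were centrifuged at 37°C, 2,800 g for 30 min and sampled at 24, 48 and 72 h or longer. Supernatant (20–30 mg) was diluted in 7% v/v chloroform/methanol and analysed by C18 RP-HPLC-UV. Equilibrium was taken when consecutive 24-h samples differed <10%; mean ± SD, n ≥ 3.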

A short description of data set [3]: Equilibrium solubility in polysorbate 80. The note with it: polysorbate 80, 37°C, HPLC. The essentials:
as §1

The nature of data set [4]: Solubility in PEG400 under dry conditions. The note with it: two tailed t-test, ambient vs dry.

As for `CC(C)(Oc1ccc(CCNC(=O)c2ccc(Cl)cc2)cc1)C(=O)O` [Bezafibrate], the “equilibrium solubility in SBO” value in data set [1] is listed as “less than the limit of detection”.

`CCOc1nc2cccc(C(=O)O)c2n1Cc1ccc(-c2ccccc2-c2nnn[nH]2)cc1` [Candesartan]: the “equilibrium solubility in PEG400” value in data set [2] worked out at 13.8 ± 1.5 mg/g. Besides, in data set [1], the “equilibrium solubility in SBO” value is recorded as “less than the limit of detection”.

Turning to `C#C[C@]1(O)CC[C@H]2[C@@H]3CCc4cc(O)ccc4[C@H]3CC[C@@]21C` [Ethinylestradiol], in data set [2], the “equilibrium solubility in PEG400” value is listed as “high solubility”. The “equilibrium solubility in PS80” value in data set [3] is given as “high solubility”.

`COc1ccc(Cl)cc1C(=O)NCCc1ccc(S(=O)(=O)NC(=O)NC2CCCCC2)cc1` [Glibenclamide]: in data set [1], the “equilibrium solubility in SBO” value was “less than the limit of detection”.

For `COc1ccc2c(c1)c(CC(=O)O)c(C)n2C(=O)c1ccc(Cl)cc1` [Indomethacin], in data set [4], the “difference in PEG400 solubility between ambient and dry conditions” value was “no significant difference”.

In the case of `N[C@@H](Cc1cc(I)c(Oc2cc(I)c(O)c(I)c2)c(I)c1)C(=O)O` [Levothyroxine], in data set [1], the “equilibrium solubility in SBO” value is “less than the limit of detection”.

Consider `CC(C)(C)NC(=O)[C@@H]1C[C@@H]2CCCC[C@@H]2CN1C[C@@H](O)[C@H](Cc1ccccc1)NC(=O)[C@H](CC(N)=O)NC(=O)c1ccc2ccccc2n1` [Saquinavir], for which the “equilibrium solubility in PEG400” value in data set [2] is given as “high solubility”.
